Values after ≈ are worked out from the molar mass of the structure shown.
Tests used:
[1] = Drug uptake in Sprague-Dawley rat brain at 10 mg/kg, po after 90 mins post dose administered as single dose by LC-MS/MS analysis; type: ADME, organism-based; details: read-out: Drug uptake
Method in brief: (§1)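 Rats given a single oral dose of 10 mg/kg. Brain concentrations were measured at 30, 60 and 90 min postdose, and brain AUC0–inf was determined. Values are the mean of three rats. Lower limit of quantification was 1 ng/mL.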

[2] = Drug uptake in Sprague-Dawley rat brain at 10 mg/kg, po after 60 mins post dose administered as single dose by LC-MS/MS analysis; type: ADME, organism-based; details: read-out: Drug uptake; method in brief: as §1
[3] = biological target: Metabotropic glutamate receptor 4 (Homo sapiens, UniProt Q14833); experiment: Positive allosteric modulation of recombinant human mGlu4 receptor expressed in HEK293 cells co-expressing Gi/Gq assessed as increase in glutamate-induced calcium flux preincubated for 10 mins followed by glutamate addition measured for 3 mins by Fluo4-AM dye based fluorescence assay; type: functional, cell-based; details: read-out: EC50
[4] = Drug uptake in Sprague-Dawley rat brain at 10 mg/kg, po after 30 mins post dose administered as single dose by LC-MS/MS analysis; type: ADME, organism-based; details: read-out: Drug uptake
Method in brief: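 Rats given a single oral dose of 10 mg/kg. The first plasma sample was taken at 15 min, and sampling continued to 24 h postdose. Brain was sampled at 30 min. Values are the mean (±SEM) of 3 rats.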

Rattus norvegicus [5] = species on record: Rattus norvegicus; experiment: Protection against 6-OHDA induced parkinsonian motor deficit in Sprague-Dawley rat after 28 days post surgery; type: functional
Rattus norvegicus [6] = experiment: Toxicity in 6-OHDA induced parkinsonian motor deficit Sprague-Dawley rat model assessed as induction of dyskinesia at 20 mg/kg, ip; type: organism-based; details: in vivo
Rattus norvegicus [7] = experiment: Toxicity in 6-OHDA induced parkinsonian motor deficit Sprague-Dawley rat model assessed as induction of overacting rearing behavior at 20 mg/kg, ip; type: organism-based; details: in vivo
[8] = Thermodynamic solubility of the compound in water; type: physicochemical; details: read-out: Therm_solubility
Method in brief: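 Thermodynamic solubility measured in milli-Q water.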

Metabotropic glutamate receptor 4, sequence (Q14833 whole entry): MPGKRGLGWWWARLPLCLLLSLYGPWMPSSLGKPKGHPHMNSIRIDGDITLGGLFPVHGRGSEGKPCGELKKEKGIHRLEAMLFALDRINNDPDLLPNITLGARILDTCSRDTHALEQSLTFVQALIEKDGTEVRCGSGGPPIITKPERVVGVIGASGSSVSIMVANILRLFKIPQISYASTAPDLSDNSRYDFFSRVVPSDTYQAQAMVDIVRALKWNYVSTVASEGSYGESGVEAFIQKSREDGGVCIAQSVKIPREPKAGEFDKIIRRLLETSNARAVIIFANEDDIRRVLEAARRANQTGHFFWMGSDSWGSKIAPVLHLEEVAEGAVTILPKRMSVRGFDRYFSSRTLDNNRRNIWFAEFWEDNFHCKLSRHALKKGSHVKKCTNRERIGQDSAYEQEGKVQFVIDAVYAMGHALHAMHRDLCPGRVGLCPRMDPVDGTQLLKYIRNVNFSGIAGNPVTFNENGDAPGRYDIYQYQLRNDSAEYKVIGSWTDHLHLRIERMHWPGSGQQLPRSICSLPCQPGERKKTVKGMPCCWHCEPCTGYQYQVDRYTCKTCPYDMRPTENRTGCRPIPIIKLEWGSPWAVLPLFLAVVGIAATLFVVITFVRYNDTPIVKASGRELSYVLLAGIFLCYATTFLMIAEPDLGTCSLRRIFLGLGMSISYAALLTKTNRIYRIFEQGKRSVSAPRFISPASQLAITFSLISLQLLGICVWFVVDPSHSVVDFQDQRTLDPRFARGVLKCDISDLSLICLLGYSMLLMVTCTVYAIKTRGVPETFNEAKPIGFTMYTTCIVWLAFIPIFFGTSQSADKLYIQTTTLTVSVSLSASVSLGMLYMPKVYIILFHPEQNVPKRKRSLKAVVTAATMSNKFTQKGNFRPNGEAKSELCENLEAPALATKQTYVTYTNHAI

Row | concentration at 1.5 h [1] [ng/g] | concentration at 1 h [2] [ng/g] | EC50 [3] [nM] | concentration at 0.5 h [4] [ng/g] | solubility thermodynamic [8] [mM] | SMILES | Activity (Rattus norvegicus [5]) | Activity (Rattus norvegicus [6]) | Activity (Rattus norvegicus [7])
1 | 137 | 197 | 25 | 275 | – | O/N=c1\cc(-c2cc3sccc3cn2)oc2ccc(CCCN3CCC(F)(F)C3)cc12 | – | – | –
2 | – | – | – | – | – | N[C@@H](Cc1ccc(O)c(O)c1)C(=O)O [LEVODOPA] | Dose-dependent effect | Non-Toxic | Toxic
3 | – | < 1 | 53 | < 1 | – | CC(=O)N1CC(Oc2ccc3oc(-c4cc5sccc5cn4)c/c(=N\O)c3c2)C1 | – | – | –
4 | – | 6.5 | 6 | 10.7 | – | CC(=O)N1CCC(COc2ccc3oc(-c4cc5sccc5cn4)c/c(=N\O)c3c2)CC1 | – | – | –
5 | – | – | 160 | – | 0.0163 (≈ 5.73 µg/mL) | COCCOc1ccc2oc(-c3cc4cccn4cn3)c/c(=N\O)c2c1 | – | – | –
6 | – | 2.3 | 50 | 3.4 | – | O/N=c1\cc(-c2cc3cccn3cn2)oc2ccc(OCCCc3cccnc3)cc12 | – | – | –
7 | – | < 1 | 60 | < 1 | – | CN1CCCC12CCN(CCOc1ccc3oc(-c4cc5sccc5cn4)c/c(=N\O)c3c1)CC2 | – | – | –
8 | – | – | – | – | 10.6 | Cl.O/N=c1\cc(-c2cc3cccn3cn2)oc2ccc(OCCN3CCOCC3)cc12 | – | – | –
9 | 100 | 201 | 106 | 157 | – | O/N=c1\cc(-c2cc3sccc3cn2)oc2ccc(CCCN3CCC(F)(F)CC3)cc12 | – | – | –
